Rows were chosen to be rich in hits. Some 2.5% of all compounds tested hit in one or more screens of this group.
MEKK2 mut-MEK5 = signal of MEK5 binding to mutant human MEKK2 PB1 domain; percent response, % at 10 µM; bead flow cytometry, Alexa488-MEK5 binding to MEKK2 mutant; 290,000 compounds, 0.35% hits; in the data active means percent response above about 24%, passing the limit was not always enough
ABCB1 inh = human ABCB1 inhibition, ABCG2 as counter-screen | CCRF-Adr cells, JC-1 efflux, flow cytometry | inhibition, % at 6.6 µM | P08183 | 190,000 compounds, 0.067% hits | AID 1326; in the data active means inhibition above about 40%;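 further: 0% = vehicle and 100% = reference inhibitor; higher value means more JC-1 retained so stronger ABCB1 efflux block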
Efflux pump mplx = inhibitors of Candida antifungal efflux pumps expressed in yeast; S. cerevisiae Candida pump triplex, Nile Red efflux; inhibition, % at 10 µM; 330,000 compounds, 0.44% hits; AID 485275;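 active means plate passing quality check with inhibition over a set limit, or well fluorescence over plate mean plus 4 SD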;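 further: Nile Red retained in pooled yeast measured as flow cytometry median fluorescence; 0% = buffer negative control and 100% = Enniatin B positive control; higher means more Nile Red kept so more efflux inhibition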
ABCG2 inh = inhibitors of human ABCG2 transporter, ABCB1 counter-screen; Q9UNQ0; IgMXP3 cells, JC-1 efflux, flow cytometry; inhibition, % at 6.6 µM; 190,000 compounds, 0.1% hits; AID 1325;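 active means inhibition above 80%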;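 further: 0% = DMSO and 100% = nicardipine control wells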
Target sequence (Q9UNQ0 whole entry, looked up): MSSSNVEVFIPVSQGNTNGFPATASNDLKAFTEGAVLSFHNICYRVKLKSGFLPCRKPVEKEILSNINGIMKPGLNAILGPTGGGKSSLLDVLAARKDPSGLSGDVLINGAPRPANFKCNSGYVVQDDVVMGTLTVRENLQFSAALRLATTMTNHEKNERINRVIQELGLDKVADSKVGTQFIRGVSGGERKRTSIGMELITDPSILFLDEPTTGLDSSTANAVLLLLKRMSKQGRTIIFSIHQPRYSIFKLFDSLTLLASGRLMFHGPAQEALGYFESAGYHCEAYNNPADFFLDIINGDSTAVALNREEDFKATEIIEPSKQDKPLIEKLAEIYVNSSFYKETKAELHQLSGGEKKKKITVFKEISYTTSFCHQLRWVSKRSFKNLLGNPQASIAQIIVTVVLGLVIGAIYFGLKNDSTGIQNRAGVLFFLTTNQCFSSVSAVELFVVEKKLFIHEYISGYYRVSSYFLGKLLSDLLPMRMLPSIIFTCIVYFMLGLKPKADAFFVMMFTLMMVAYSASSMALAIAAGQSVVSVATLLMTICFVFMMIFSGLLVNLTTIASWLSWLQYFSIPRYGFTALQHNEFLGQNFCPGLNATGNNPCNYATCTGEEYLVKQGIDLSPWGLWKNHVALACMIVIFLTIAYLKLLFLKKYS
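Test system: IgMXP3 (ABCG2) plus far-red-tagged CCRF-Adr (ABCB1) cells. Reagent: JC-1 dye as substrate. Timing: 10 min exposure at 25 °C with rotation, no wash. Measured by: flow cytometric JC-1 green MFI at 530 nm. Read-out: percent efflux inhibition, scaled nicardipine 100% to DMSO 0%. Control set: nicardipine and DMSO wells.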
MEKK3 PB1 HTS = raises or lowers MEK5 binding to the human MEKK3 PB1 domain | 290,000 compounds, 1.4% hits | bead-based flow cytometry, Alexa488-MEK5 binding to MEKK3; actives lie on both sides; 0 = blocked by unlabeled MEK5, 100 = vehicle | AID 1529 | binding response (% of control), % at 10 µM;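 active means binding response more than 3 SD above or below the average of its plate-row segment, actives on both sides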;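 further: Alexa488 bead fluorescence after subtracting the streptavidin-only scavenger bead signal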
MEKK2wt PB1 HTS = raises or lowers MEK5 binding to wildtype human MEKK2 PB1 domain. 290,000 compounds, 1.1% hits. Q9Y2U5. bead flow cytometry, Alexa488-MEK5 binding to MEKK2 WT; actives lie on both sides. AID 1531. binding response (% of control), % at 10 µM; in the data active means binding response below about 67% or above about 130%
MEKK2wt confirm = raises or lowers MEK5 binding to wildtype human MEKK2, retest | shares compounds with MEKK3 PB1 HTS | bead flow cytometry, Alexa488-MEK5 binding to MEKK2 WT; actives lie on both sides | binding response (% of control), % at 10 µM | 5,900 compounds, 2.4% hits | AID 1892; in the data active means binding response below about 16% or above about 210%; inactive means in between
MEKK2mut confirm = signal of MEK5 binding to mutant human MEKK2, retest; shares compounds with MEKK3 PB1 HTS; bead flow cytometry, Alexa488-MEK5 binding to MEKK2 mutant; percent response, % at 10 µM; 5,900 compounds, 2% hits; AID 1893; in the data active means percent response mostly above about 71%, no sharp cut-off; inactive means mostly below about 38%;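 further: higher means compound restores mutant binding toward wildtype level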
MEKK3 confirm = MEKK3-MEK5 PB1 inhibition, single concentration confirmation. AID 1894. shares compounds with MEKK3 PB1 HTS. bead flow cytometry, Alexa488-MEK5 binding to MEKK3; hits give low values. binding response (% of control), % at 10 µM. 5,900 compounds, 1.8% hits;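 active means binding response below 72% of control, or above a set upper limit, though filed actives all read lower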;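 further: 100% = DMSO only wells and 0% = binding blocked by excess unlabeled MEK5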
The depositor's hits bear a star; · = not tested or not shown; [ ] = another dose, or the depositor's remark.

SMILES	MEKK2 mut-MEK5	ABCB1 inh	Efflux pump mplx	ABCG2 inh	MEKK3 PB1 HTS	MEKK2wt PB1 HTS	MEKK2wt confirm	MEKK2mut confirm	MEKK3 confirm
Cc1ccc(C(=O)Nc2ccc(N3CCOCC3)nc2N2CCOCC2)cc1	-24.0	·	0.0	·	89.0	84.0	·	·	·
C=C(C)CN=c1scc(C)n1/N=C/c1ccco1	-9.0	0.8	0.0	6.0	77.0*[inhibitor]	85.0	73.0	-11.0	73.0
CC(C)c1csc(CN2CCN(Cc3ccc(F)cc3)C(CCO)C2)n1 (centres undefined)	-7.0	-0.4	0.0	-0.2	94.0	85.0	·	·	·
C=CCn1c(Oc2ccc(C=O)cc2OCC)nc2c1c(=O)n(C)c(=O)n2C	2.0	·	0.0	·	97.0	100.0	·	·	·
O=C(CC1NCCc2ccccc21)Nc1ccc(Oc2ccccc2)cc1 (centres undefined)	25.0	1.6	0.5	2.6	118.0	160.0*	123.0	9.0	93.0
CCOc1ncccc1C(=O)N=C1SCCN1C(=O)c1cccnc1OCC	7.0	0.8	0.0	8.4	158.0*	140.0	103.0	0.0	108.0
Cc1ccc(S(=O)(=O)NCc2ccc(C(=O)NCCCN3CCC(Cc4ccccc4)CC3)cc2)cc1	40.0	0.5	0.0	-0.9	106.0	161.0*	173.0	29.0	105.0
CN1CCN(CC(=O)N2c3ccccc3C(C)(c3ccc(Cl)cc3)CC2(C)C)CC1 (centres undefined)	27.0*	2.4	0.0	5.1	105.0	112.0	111.0	-1.0	100.0
Cc1ccc(-n2ncc3c(SCc4ccccn4)ncnc32)c(C)c1	0.0	0.4	0.1	0.0	100.0	101.0	·	·	·
C=C(C)Cn1c(SCC#N)nc2ccccc2c1=O	-10.0	-3.5	-0.1	-4.7	82.0*[inhibitor]	92.0	101.0	-1.0	104.0
COc1cc2nc(/C=C/c3ccc(N(C)C)cc3)sc2cc1SC	32.0	3.7	2.9	-3.3	89.0	33.0*[inhibitor]	86.0	-13.0	93.0
COc1ccccc1/C=N/NC(=O)C(=O)Nc1ccccc1OC(F)(F)C(F)F	1.0	0.4	-0.1	14.9	134.0*	104.0	97.0	-8.0	98.0
COc1ccc(-c2cc(C(F)(F)F)n3nc(C(=O)NCc4ccco4)c(Cl)c3n2)cc1	2.0	0.2	-0.1	0.4	107.0	30.0*[inhibitor]	111.0	14.0	109.0
CCCOc1ccc(C(=O)NCCC(=O)NCCCC(=O)O)cc1	22.0	·	0.0	·	130.0*	124.0	100.0	1.0	95.0
COc1ccc(-n2c(N)c(-c3nc4ccccc4n3C)sc2=S)cc1	-13.0	0.0	-0.1	6.8	69.0*[inhibitor]	82.0	100.0	-1.0	100.0
CNCc1ccccc1Sc1cccc2ccccc12	2.0	1.0	0.4	4.0	154.0*	122.0	125.0	12.0	104.0
CCn1cc(CN2CCCC(C(=O)Nc3cccc(-c4cc5ccccc5[nH]4)c3)C2)c(C)n1 (centres undefined)	21.0	·	-0.3	·	107.0	154.0*	176.0	39.0	104.0
Cc1ccc(-n2cc(CN(C)Cc3ncc[nH]3)c(-c3cccc(C)c3)n2)cc1	6.0	2.5	0.2	2.2	106.0	119.0	·	·	·
CC12CCC(C(=O)NC3CCCC3)(CC1=O)C2(C)C (centres undefined)	5.0	0.1	0.1	0.5	107.0	111.0	·	·	·
COc1cccc(CNC(=O)[C@@H](C)N2C(=O)N3CCc4c([nH]c5ccc(OC)cc45)C3(C)C2=O)c1 (some centres undefined)	1.0	·	-0.2	·	100.0	103.0	·	·	·
O=[N+]([O-])c1ccc(Sc2nnnn2-c2ccccc2)c(Cl)c1	0.0	-0.8	0.2	-3.4	100.0	97.0	·	·	·
